In ChEMBL document CHEMBL4184148 (Bioorg Med Chem Lett, 2017):

Legend:
HEK293 = test: Cytotoxicity against human HEK293 cells assessed as reduction in cell viability after 72 hrs by CellTiter-Glo assay; assay type: cell-based; settings: HEK293, 72 h
In short: (§1)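 Cells were treated across a dose-response range for 72 h, and viability was read by CellTiter-Glo luminescence. Measurements were made in triplicate and reported with standard error.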

[1] = biological target: Mitogen-activated protein kinase kinase kinase 6 (Homo sapiens) (UniProt O95382); test: Binding affinity to wild-type human partial length ASK2 (M278 to R972 residues) expressed in HEK293 cells at 1 uM by Kinomescan method relative to control; assay type: cell-based
In short: (§2)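 Kinome-wide competition binding panel run by an outside provider, with each compound tested at a single concentration. Activity is read against the kinase panel.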

[2] = biological target: Aurora kinase A (Homo sapiens) (UniProt O14965); test: Binding affinity to wild-type human partial length AURKA (E122 to K401 residues) expressed in HEK293 cells at 1 uM by Kinomescan method relative to control; assay type: cell-based; in short: as §2
[3] = biological target: Ephrin type-A receptor 1 (Homo sapiens) (UniProt P21709); test: Binding affinity to wild-type human partial length EPHA1 (V588 to I913 residues) expressed in Escherichia coli BL21 at 1 uM by Kinomescan method relative to control
[4] = test system: Receptor-type tyrosine-protein kinase FLT3 (Homo sapiens), P36888 [D835V]; test: Binding affinity to human partial length FLT3 D835V mutant (V592 to Y969 residues) expressed in Escherichia coli BL21 at 1 uM by Kinomescan method relative to control
[5] = biological target: Tyrosine-protein kinase JAK2 (Homo sapiens) (UniProt O60674); test: Binding affinity to wild-type human partial length JAK2 JH1 catalytic domain (A829 to G1132 residues) expressed in HEK293 cells at 1 uM by Kinomescan method relative to control; assay type: cell-based
[6] = biological target: Mitogen-activated protein kinase kinase kinase kinase 3 (Homo sapiens) (UniProt Q8IVH8); test: Binding affinity to wild-type human partial length MAP4K3 (M1 to D301 residues) expressed in Escherichia coli BL21 at 1 uM by Kinomescan method relative to control
[7] = test system: Proto-oncogene tyrosine-protein kinase receptor Ret (Homo sapiens), P07949 [V804L]; test: Binding affinity to human partial length RET V804L mutant (E713 to D1014 residues) expressed in Escherichia coli BL21 at 1 uM by Kinomescan method relative to control
[8] = biological target: Serine/threonine-protein kinase RIO2 (Homo sapiens) (UniProt Q9BVS4); test: Binding affinity to wild-type human partial length RIOK2 (M1 to D313 residues) expressed in HEK293 cells at 1 uM by Kinomescan method relative to control; assay type: cell-based
[9] = biological target: Uncharacterized serine/threonine-protein kinase SBK3 (Homo sapiens) (UniProt P0C264); test: Binding affinity to wild-type human partial length SgK110 (L22 to R329 residues) expressed in Escherichia coli BL21 at 1 uM by Kinomescan method relative to control
HCT-116 [10] = test: Cytotoxicity against human HCT116 cells assessed as reduction in cell viability after 72 hrs by CellTiter-Glo assay; assay type: functional, cell-based; settings: HCT-116, 72 h; in short: as §1
HCT-116 [11] = test: Cytotoxicity against human HCT116 cells assessed as reduction in cell viability up to 33.3 uM after 72 hrs by CellTiter-Glo assay relative to control; assay type: functional
PC-3 = test: Cytotoxicity against human PC3 cells assessed as reduction in cell viability up to 33.3 uM after 72 hrs by CellTiter-Glo assay relative to control; assay type: functional

Chain of Proto-oncogene tyrosine-protein kinase receptor Ret (Homo sapiens), P07949 [V804L] (P07949 whole entry V804L, the tested form may be a part): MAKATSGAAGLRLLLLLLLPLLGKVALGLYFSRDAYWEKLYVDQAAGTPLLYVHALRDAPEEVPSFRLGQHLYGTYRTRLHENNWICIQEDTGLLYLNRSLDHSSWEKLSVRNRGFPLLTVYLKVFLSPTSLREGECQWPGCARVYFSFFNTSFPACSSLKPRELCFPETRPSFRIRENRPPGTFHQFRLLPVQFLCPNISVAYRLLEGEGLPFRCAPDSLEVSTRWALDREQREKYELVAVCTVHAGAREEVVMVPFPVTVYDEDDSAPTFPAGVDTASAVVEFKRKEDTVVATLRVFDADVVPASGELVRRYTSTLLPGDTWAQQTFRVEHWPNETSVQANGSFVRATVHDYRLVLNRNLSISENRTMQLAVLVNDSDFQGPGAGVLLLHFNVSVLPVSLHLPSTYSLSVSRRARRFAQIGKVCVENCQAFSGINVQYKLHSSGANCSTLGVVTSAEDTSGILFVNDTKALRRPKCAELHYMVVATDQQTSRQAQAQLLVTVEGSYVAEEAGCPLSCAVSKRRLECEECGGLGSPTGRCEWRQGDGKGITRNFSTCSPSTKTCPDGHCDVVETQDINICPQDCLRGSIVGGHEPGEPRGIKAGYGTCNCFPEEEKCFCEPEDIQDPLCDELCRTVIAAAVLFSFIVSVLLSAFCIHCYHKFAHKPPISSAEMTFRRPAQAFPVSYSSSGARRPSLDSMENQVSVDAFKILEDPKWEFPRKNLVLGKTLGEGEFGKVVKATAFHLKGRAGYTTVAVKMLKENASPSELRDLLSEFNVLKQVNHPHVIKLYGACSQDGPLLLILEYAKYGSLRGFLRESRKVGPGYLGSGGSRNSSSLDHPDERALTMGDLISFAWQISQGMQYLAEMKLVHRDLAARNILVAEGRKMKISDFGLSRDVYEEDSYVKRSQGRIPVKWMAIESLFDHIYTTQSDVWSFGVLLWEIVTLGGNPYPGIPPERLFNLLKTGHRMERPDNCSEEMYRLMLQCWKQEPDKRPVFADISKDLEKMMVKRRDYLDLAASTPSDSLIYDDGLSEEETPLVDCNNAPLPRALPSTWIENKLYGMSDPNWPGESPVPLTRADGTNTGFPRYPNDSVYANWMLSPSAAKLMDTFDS
Chain of Serine/threonine-protein kinase RIO2 (Homo sapiens) (Q9BVS4 whole entry, looked up, the tested form may be a part): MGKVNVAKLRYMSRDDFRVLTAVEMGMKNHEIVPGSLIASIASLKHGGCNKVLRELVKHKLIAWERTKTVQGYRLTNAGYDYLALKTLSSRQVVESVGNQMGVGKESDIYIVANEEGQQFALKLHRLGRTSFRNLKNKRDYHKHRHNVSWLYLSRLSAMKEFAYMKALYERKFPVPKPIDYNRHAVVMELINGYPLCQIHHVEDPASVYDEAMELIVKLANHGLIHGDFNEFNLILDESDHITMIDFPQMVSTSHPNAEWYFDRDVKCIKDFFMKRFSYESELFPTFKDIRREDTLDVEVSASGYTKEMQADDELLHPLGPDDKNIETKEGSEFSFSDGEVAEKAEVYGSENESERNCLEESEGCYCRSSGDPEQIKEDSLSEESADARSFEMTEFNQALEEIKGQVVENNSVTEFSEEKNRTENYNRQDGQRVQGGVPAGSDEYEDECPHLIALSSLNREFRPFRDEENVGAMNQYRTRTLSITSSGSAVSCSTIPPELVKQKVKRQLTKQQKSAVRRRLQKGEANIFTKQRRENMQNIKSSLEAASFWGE
Chain of Aurora kinase A (Homo sapiens) (O14965 whole entry, the tested form may be a part): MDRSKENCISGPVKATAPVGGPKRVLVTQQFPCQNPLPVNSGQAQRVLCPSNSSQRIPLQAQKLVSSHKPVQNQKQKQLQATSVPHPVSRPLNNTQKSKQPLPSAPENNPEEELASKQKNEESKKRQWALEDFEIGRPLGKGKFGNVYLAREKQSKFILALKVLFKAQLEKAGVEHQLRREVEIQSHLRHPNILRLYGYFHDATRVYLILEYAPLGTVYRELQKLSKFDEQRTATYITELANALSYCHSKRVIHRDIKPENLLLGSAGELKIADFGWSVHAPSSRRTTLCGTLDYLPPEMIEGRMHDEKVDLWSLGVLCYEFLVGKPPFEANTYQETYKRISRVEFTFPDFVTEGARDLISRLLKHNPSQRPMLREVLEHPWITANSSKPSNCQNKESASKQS
Chain of Tyrosine-protein kinase JAK2 (Homo sapiens) (O60674 whole entry, the tested form may be a part): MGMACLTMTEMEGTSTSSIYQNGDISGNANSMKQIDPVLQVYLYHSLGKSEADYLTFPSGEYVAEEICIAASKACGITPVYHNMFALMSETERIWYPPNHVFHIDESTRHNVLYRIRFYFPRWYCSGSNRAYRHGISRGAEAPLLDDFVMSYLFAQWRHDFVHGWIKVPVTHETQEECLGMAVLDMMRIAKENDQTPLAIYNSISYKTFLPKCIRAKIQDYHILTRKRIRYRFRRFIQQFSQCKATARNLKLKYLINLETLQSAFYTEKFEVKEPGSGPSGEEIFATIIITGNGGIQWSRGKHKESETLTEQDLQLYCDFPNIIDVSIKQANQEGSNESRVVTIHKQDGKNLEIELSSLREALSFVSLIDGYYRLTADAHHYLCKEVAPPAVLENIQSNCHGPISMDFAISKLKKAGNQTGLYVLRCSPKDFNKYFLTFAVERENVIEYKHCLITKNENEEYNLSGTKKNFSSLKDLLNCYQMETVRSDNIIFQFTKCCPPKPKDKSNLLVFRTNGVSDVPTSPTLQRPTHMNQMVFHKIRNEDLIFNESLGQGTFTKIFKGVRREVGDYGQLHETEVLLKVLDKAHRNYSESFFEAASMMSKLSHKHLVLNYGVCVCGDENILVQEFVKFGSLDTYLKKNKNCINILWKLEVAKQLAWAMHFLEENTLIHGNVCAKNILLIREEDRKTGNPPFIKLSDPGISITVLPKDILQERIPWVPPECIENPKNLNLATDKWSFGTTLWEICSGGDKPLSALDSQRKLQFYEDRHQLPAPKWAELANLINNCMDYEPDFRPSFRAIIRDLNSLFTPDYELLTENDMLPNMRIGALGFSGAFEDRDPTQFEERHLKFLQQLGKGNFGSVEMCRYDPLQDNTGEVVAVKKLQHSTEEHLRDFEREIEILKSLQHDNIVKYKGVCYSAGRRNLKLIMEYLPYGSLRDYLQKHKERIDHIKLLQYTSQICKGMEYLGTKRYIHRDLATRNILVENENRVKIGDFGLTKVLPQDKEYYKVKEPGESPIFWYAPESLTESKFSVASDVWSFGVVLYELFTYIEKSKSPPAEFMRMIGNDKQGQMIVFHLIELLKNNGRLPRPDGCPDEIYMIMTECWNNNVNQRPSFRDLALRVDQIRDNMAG
Chain of Mitogen-activated protein kinase kinase kinase kinase 3 (Homo sapiens) (Q8IVH8 whole entry, the tested form may be a part): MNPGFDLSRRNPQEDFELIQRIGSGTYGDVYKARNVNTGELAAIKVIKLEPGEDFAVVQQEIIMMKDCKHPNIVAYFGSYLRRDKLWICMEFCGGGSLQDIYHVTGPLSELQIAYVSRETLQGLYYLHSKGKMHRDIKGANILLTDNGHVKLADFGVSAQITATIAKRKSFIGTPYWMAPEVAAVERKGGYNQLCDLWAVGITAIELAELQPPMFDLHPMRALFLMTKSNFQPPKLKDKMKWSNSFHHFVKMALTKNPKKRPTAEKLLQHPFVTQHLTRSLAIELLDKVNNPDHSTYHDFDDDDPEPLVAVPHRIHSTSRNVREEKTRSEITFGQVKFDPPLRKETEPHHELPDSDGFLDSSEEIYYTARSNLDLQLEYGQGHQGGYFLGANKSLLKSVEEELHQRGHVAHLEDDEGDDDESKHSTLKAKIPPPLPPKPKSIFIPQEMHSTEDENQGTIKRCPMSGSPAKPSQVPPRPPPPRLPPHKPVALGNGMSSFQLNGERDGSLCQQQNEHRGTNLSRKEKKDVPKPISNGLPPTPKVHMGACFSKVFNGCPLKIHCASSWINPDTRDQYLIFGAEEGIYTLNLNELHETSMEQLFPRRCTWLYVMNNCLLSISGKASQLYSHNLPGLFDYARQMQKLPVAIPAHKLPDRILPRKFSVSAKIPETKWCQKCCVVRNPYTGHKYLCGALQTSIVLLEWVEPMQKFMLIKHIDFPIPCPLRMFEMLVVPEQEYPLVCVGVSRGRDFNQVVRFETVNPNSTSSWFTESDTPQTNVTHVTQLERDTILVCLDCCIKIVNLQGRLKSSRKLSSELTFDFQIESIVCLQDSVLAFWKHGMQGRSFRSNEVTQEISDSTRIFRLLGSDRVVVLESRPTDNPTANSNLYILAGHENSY
Chain of Uncharacterized serine/threonine-protein kinase SBK3 (Homo sapiens) (P0C264 whole entry, the tested form may be a part): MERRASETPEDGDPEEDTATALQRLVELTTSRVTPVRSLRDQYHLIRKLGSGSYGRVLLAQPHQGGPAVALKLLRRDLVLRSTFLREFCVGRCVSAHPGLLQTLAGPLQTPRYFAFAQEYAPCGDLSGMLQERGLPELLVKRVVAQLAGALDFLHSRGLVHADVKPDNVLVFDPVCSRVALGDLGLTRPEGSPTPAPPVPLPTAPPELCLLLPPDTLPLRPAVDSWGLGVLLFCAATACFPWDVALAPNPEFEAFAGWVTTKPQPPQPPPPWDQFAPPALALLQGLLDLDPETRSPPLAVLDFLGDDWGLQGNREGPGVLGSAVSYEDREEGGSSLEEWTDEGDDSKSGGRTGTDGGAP

SMILES | IC50 (HEK293) [nM] | Activity [1] [%] | Activity [2] [%] | Activity [3] [%] | Activity [4] [%] | Activity [5] [%] | Activity [6] [%] | Activity [7] [%] | Activity [8] [%] | Activity [9] [%] | IC50 (HCT-116 [10]) [nM] | Activity (HCT-116 [11]) [%] | Activity (PC-3) [%]
CCC(=O)Nc1ccc(C(=O)Nc2ccc(Nc3ncc4c(n3)N(C)c3ccc(C)cc3C(=O)N4C)cc2)cc1 | 100 | 89 | 0.45 | 100 | 86 | 70 | 79 | 63 | 58 | 70 |  |  | 
C=CC(=O)Nc1ccc(C(=O)Nc2ccc(Nc3ncc4c(n3)N(C)c3ccc(C)cc3C(=O)N4C)cc2)cc1 |  | 83 | 0 | 97 | 90 | 100 | 97 | 84 | 93 | 93 | 845 | 50 | 50
